In brackets after ≈: the same amount, converted by molar mass.
Tests used:
Pichia kudriavzevii = experiment: Antifungal activity against Candida krusei ATCC 6258 by broth microdilution method; type: functional
Summary of the method: (§1)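 MIC per NCCLS broth microdilution. Fungi incubated at 35 °C and growth checked daily. Fluconazole served as positive control.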

Candida albicans [1] = experiment: Antifungal activity against fluconazole-resistant Candida albicans 100 by broth microdilution method; type: functional
Summary of the method: (§2)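 Broth microdilution MIC per NCCLS guidelines; strains from a Chinese medical fungus preservation centre and Shenyang Pharmaceutical University. Cultures kept at 35 °C with daily growth observation.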

Candida albicans [2] = experiment: Antifungal activity against Candida albicans ATCC 10231 by broth microdilution method; type: functional; summary of the method: as §2
Nakaseomyces glabratus = experiment: Antifungal activity against Candida glabrata ATCC 0001 by broth microdilution method; type: functional; summary of the method: as §1
[3] = target: T1, Lanosterol 14-alpha demethylase (Candida albicans (strain SC5314 / ATCC MYA-2876) (Yeast), UniProt P10613); experiment: Inhibition of CYP51 in Candida albicans SC5314 assessed as obtusifoliol content at 8 ug/ml after 16 hrs by GC/MS analysis relative to control; parameters: scale not given: the % may be the effect or the level left; conditions: candida albicans sc5314, 16 h
[4] = target: T1, Lanosterol 14-alpha demethylase; experiment: Inhibition of CYP51 in Candida albicans SC5314 assessed as ergosterol content at 8 ug/ml after 16 hrs by GC/MS analysis (reference value: 90.3%); parameters: scale not given: the % may be the effect or the level left; conditions: candida albicans sc5314, 16 h
Candida tropicalis = experiment: Antifungal activity against Candida tropicalis ATCC 1369 by broth microdilution method; type: functional; summary of the method: as §1
Candida albicans [5] = experiment: Antifungal activity against fluconazole-resistant Candida albicans 103 by broth microdilution method; type: functional; summary of the method: as §2
[6] = target: T1, Lanosterol 14-alpha demethylase; experiment: Inhibition of CYP51 in Candida albicans SC5314 assessed as eburicol content at 8 ug/ml after 16 hrs by GC/MS analysis relative to control; parameters: scale not given: the % may be the effect or the level left; conditions: candida albicans sc5314, 16 h
[7] = target: T1, Lanosterol 14-alpha demethylase; experiment: Inhibition of CYP51 in Candida albicans SC5314 assessed as lanosterol content at 8 ug/ml after 16 hrs by GC/MS analysis (reference value: 3.9%); parameters: scale not given: the % may be the effect or the level left; conditions: candida albicans sc5314, 16 h
Aspergillus fumigatus = experiment: Antifungal activity against Aspergillus fumigatus KM8001 by broth microdilution method; type: functional; summary of the method: as §1
[8] = target: T1, Lanosterol 14-alpha demethylase; experiment: Inhibition of CYP51 in Candida albicans SC5314 assessed as unidentified sterol content at 8 ug/ml after 16 hrs by GC/MS analysis (reference value: 5.8%); parameters: scale not given: the % may be the effect or the level left; conditions: candida albicans sc5314, 16 h

T1 sequence (P10613 whole entry): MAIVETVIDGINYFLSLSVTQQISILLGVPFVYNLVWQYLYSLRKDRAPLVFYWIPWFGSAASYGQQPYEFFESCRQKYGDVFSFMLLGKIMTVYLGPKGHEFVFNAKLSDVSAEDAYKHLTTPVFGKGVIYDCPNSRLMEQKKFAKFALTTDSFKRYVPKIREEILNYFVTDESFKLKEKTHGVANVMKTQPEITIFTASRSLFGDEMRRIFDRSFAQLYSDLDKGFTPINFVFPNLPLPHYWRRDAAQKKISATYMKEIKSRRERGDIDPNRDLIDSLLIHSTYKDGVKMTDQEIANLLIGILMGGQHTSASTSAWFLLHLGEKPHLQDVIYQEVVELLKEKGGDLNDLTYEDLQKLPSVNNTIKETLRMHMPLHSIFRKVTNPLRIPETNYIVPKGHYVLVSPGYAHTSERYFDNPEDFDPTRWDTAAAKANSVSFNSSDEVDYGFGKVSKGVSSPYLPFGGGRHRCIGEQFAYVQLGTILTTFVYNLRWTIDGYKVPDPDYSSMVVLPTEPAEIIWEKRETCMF

Structure (SMILES)	MIC (Pichia kudriavzevii)	MIC (Candida albicans [1])	MIC (Candida albicans [2])	MIC (Nakaseomyces glabratus)	Activity [3]	Activity [4]	MIC (Candida tropicalis)	MIC (Candida albicans [5])	Activity [6]	Activity [7]	MIC (Aspergillus fumigatus)	Activity [8]
COc1cccc(NC(=S)N(CCN(C)C)[C@@H](C)c2ccncc2)c1	4 mg/L (≈ 11.2 µM)	8 mg/L (≈ 22.3 µM)	4 mg/L (≈ 11.2 µM)	2 mg/L (≈ 5.58 µM)	7.1%	5.8%	4 mg/L (≈ 11.2 µM)	4 mg/L (≈ 11.2 µM)	59%	22.4%	8 mg/L (≈ 22.3 µM)	5.7%
O=C(NCCc1ccncc1)c1cnc2c(F)cccc2c1O	8 mg/L (≈ 25.7 µM)	8 mg/L (≈ 25.7 µM)	8 mg/L (≈ 25.7 µM)	4 mg/L (≈ 12.8 µM)	8.2%	9.1%	16 mg/L (≈ 51.4 µM)	16 mg/L (≈ 51.4 µM)	54.7%	23.1%	16 mg/L (≈ 51.4 µM)	4.9%
Nc1c(/C=N/NC(=O)c2ccncc2)ccc2c1C(=O)c1ccccc1C2=O	4 mg/L (≈ 10.8 µM)	8 mg/L (≈ 21.6 µM)	8 mg/L (≈ 21.6 µM)	8 mg/L (≈ 21.6 µM)	7.4%	4.6%	2 mg/L (≈ 5.4 µM)	16 mg/L (≈ 43.2 µM)	63.4%	20.3%	16 mg/L (≈ 43.2 µM)	4.3%
OC(Cn1cncn1)(Cn1cncn1)c1ccc(F)cc1F [FLUCONAZOLE]	2 mg/L (≈ 6.53 µM)	> 64 mg/L	4 mg/L (≈ 13.1 µM)	2 mg/L (≈ 6.53 µM)	6.3%	2.5%	2 mg/L (≈ 6.53 µM)	> 64 mg/L	67.2%	19.9%	32 mg/L (≈ 104 µM)	4.1%
